Here are results for 34 compounds from ChEMBL document CHEMBL3612036, “Design, Synthesis, and Cardioprotective Effects of N-Mercapto-Based Hydrogen Sulfide Donors” (J Med Chem, 2015).

Activity calls are given as the source filed them. The calls are words filed in the database; no cut-off is given here.

Series [1] in a line: […] peak time for H2S release in pH 7.4 PBS buffer containing 10% THF incubated for 2 hrs at room temperature in presence of cysteine by methylene blue based UV-Vis spectrometry. The following applies: pH 7.4, 2 h. Type of series: physicochemical. The essentials: (§1)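 Donor (30 mM THF stock; 0.1 mM final) was added to PBS (pH 7.4, 50 mM)/THF 9:1 containing the stated thiol, at room temperature for 2 h. 1.0 mL aliquots were taken periodically into methylene blue cocktail (zinc acetate, N,N-dimethyl-p-phenylenediamine in HCl, FeCl3 in HCl) and reacted 15 min. Absorbance was read at 670 nm and H2S quantified against a Na2S calibration curve; peak concentration and peak time were recorded.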

Series [2] can be described thus: […] peak time for H2S release in pH 7.4 PBS buffer containing 10% THF incubated for 2 hrs at room temperature in presence of 1 mM GSH by methylene blue based UV-Vis spectrometry. The format is physicochemical. The following applies: pH 7.4, 2 h. An outline of the steps:
as §1

Series [3] is described as follows: GSH-induced H2S release assessed as peak H2S level in pH 7.4 PBS buffer containing 10% THF incubated for 2 hrs at room temperature in presence of cysteine by methylene blue based UV-Vis spectrometry. Type of series: physicochemical. The following applies: pH 7.4, 2 h. An outline of the steps: as §1
Series [4] in a line: GSH-induced H2S release assessed as peak H2S level in pH 7.4 PBS buffer containing 10% THF incubated for 2 hrs at room temperature in presence of 1 mM GSH by methylene blue based UV-Vis spectrometry. Type of series: physicochemical. The following applies: pH 7.4, 2 h. The essentials:
as §1

Series [5] concerns H9c2. In words: Cytoprotective activity against H2O2-induced cell damage in rat H9c2 cells at 160 uM incubated for 1 hr before H2O2 challenge for 5 hrs by CCK8 assay. Type of series: functional, cell-based. The essentials:
(§2)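 H9c2 cells (high-glucose DMEM, 10% FBS, 37 °C, 5% CO2) were preincubated 1 h with test agent, washed with PBS, then exposed to H2O2 (400 μM) for 5 h. Viability was read by CCK-8 (1:10 dilution, 3 h at 37 °C, absorbance 450 nm). The mean OD of 4 wells was expressed as % of control. Experiments were done in triplicate.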
Background: Tetrazolium assays rely on reduction of a dye to a coloured formazan, in cell work by metabolically active cells.

The test system of series [6] is H9c2. Description: Cytoprotective activity against H2O2-induced cell damage in rat H9c2 cells at 480 uM incubated for 1 hr before H2O2 challenge for 5 hrs by CCK8 assay. Type of series: functional, cell-based. An outline of the steps: as §2
Series [7] has as its system H9c2. In words: Cytotoxicity against rat H9c2 cells assessed as reduction in cell viability at <40 uM incubated for 1 hr by CCK8 assay. The format is cell-based. The following applies: h9c2, 1 h. The essentials: (§3)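 H9c2 cells (high-glucose DMEM, 10% FBS, 37 °C, 5% CO2) were exposed 1 h to donor over 20–160 μM, either alone or with 480 μM cysteine, then washed twice with PBS. Viability was measured by CCK-8 (1:10 dilution, 3 h at 37 °C, absorbance 450 nm). The mean OD of 4 wells was expressed as % of control, in triplicate.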

Series [8] relates to H9c2. In words: Cytotoxicity against rat H9c2 cells assessed as reduction in cell viability at >80 uM incubated for 1 hr by CCK8 assay. The following applies: h9c2, 1 h. Type of series: cell-based. An outline of the steps: as §3
Series [9] relates to H9c2. Description: Cytotoxicity against rat H9c2 cells assessed as reduction in cell viability at 160 uM in presence of 480 uM cysteine incubated for 1 hr by CCK8 assay. The format is cell-based. The following applies: h9c2, 1 h. An outline of the steps: as §3
Series [10] concerns H9c2. Description: Cytoprotective activity against H2O2-induced cell damage in rat H9c2 cells at 160 uM pre-incubated for 1 hr before H2O2 challenge for 5 hrs in presence of 480 uM cysteine by LDH release assay. Type of series: functional, cell-based. The essentials: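 H9c2 cells at about 70% confluence were preconditioned 1 h with donor plus cysteine (480 μM), then treated with H2O2 (400 μM) for 5 h. Extracellular LDH was measured in supernatant; intracellular LDH in lysate made with 2% Triton X-100 in DMEM. Kit reaction ran 10 min at room temperature, read at 490/600 nm. % release = extracellular/(extracellular+intracellular). Run 4 times.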
(In general: LDH in the medium is a marker of cell lysis.)

Series [11] concerns H9c2. In words: Cytoprotective activity against H2O2-induced cell damage in rat H9c2 cells assessed as reduction in mitochondrial membrane potential loss at 160 uM pre-incubated for 1 hr before H2O2 challenge for 5 hrs in presence of 480 uM cysteine by Rh123 dye based fluorescent microscopy. The format is functional. An outline of the steps:
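H9c2 cells were grown in high-glucose DMEM with 10% FBS at 37 °C, 5% CO2. They were pretreated 1 h with donor plus cysteine (480 μM), then given H2O2 (400 μM) for 5 h. Rh123 (10 mg/L) was added for 15 min at 37 °C. Fluorescence microscopy gave mean Rh123 intensity from four random fields.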

As to `Cc1ccc(NC(=O)NSC(=O)c2ccccc2)cc1`, the Time stood at 90 min in series [1] and 130 min in series [2]. For the same compound, the values for the Activity in [3] and in series [4] were 21.8 µM and 27.4 µM, respectively.
For `O=C(NSC(=O)C1CCCC1)c1ccccc1`, in that order: 60 min, 65 min, 40.9 µM and 49.9 µM.
Regarding `O=C(N[C@@H](CS)C(=O)O)c1ccccc1`, the outcome in series [5] was inactive.
On to `O=C(Cc1ccccc1)SNC(=O)c1ccccc1`, for which the Time in [1] is given as 50 min; in [2] it was 60 min. Besides, the results for the Activity in series [3] and in series [4] were 33.4 µM and 47.5 µM, respectively.
For `O=C(NSC(=O)C1CCCCC1)c1ccccc1`, in that order: 65 min, 80 min, 48.1 µM and 68.2 µM.
For `O=C(NSC(=O)c1ccc(F)cc1)Nc1ccccc1`, in that order: 75 min, 90 min, 18.8 µM and 18.5 µM.
For `O=C(NSC(=O)c1ccccc1)Nc1ccccc1`, in that order: 95 min, 110 min, 21.5 µM and 29.9 µM.
Regarding `CC(=O)NSC(=O)c1ccccc1`, the values for the Time in series [1] and in series [2] were 45 min and 50 min, respectively. Besides, the Activity was 46.4 µM in series [3] and 58.3 µM in [4].
The corresponding values for `CC(C(=O)SNC(=O)c1ccccc1)c1ccccc1` (configuration not stated) are 60 min, 70 min, 48.2 µM and 55.6 µM.
For `CN(C)c1ccc(C(=O)SNC(=O)c2ccccc2)cc1`, in that order: 65 min, 80 min, 19.5 µM and 7.6 µM.
Regarding `CCCC(=O)NSC(=O)c1ccccc1`, the Time in series [1] and in [2] was 60 min throughout. The figures for the Activity in [3] and in [4] were 45.9 µM and 58.3 µM, respectively.
Consider `Cc1cccc(C(=O)SNC(=O)c2ccccc2)c1`, for which the Time in series [1] was 55 min; in series [2], 65 min. For the same compound, the Activity in series [3] came to 49.3 µM; in series [4], 39.3 µM.
Regarding `O=C(NSC(=O)c1ccc(Cl)cc1)Nc1ccccc1`, the Time in series [1] came out at 95 min; in series [2], 120 min. Moreover, the figures for the Activity in series [3] and in series [4] were 18.2 µM and 24.9 µM, respectively.
The corresponding values for `Cc1ccc(C(=O)SNC(=O)Nc2ccccc2)cc1` are 105 min, 130 min, 16.5 µM and 20 µM.
`COc1ccc(C(=O)SNC(=O)Nc2ccccc2)cc1`: the figures for the Time in series [1] and in series [2] were 105 min and 120 min, respectively. For the same compound, the Activity in [3] was determined as 14.1 µM; in series [4], 26.4 µM.
The corresponding values for `CC(C)C(=O)SNC(=O)c1ccccc1` are 65 min, 70 min, 40.7 µM and 58.4 µM.
The corresponding values for `O=C(NSC(=O)c1ccccc1)Nc1ccc(Cl)cc1` are 110 min, 120 min, 10.7 µM and 20.9 µM.
For the compound `N[C@@H](CS)C(=O)O`, the result in series [6] was inactive.
For the compound `COc1ccccc1C(=O)SNC(=O)c1ccccc1`, the Time turned out to be 60 min in [1] and 80 min in [2]. Besides, the Activity in series [3] was determined as 29 µM; in series [4], 34 µM.
On to `COc1ccc(C(=O)SNC(=O)c2ccccc2)cc1`, for which the results for the Time in series [1] and in [2] were 60 min and 65 min, respectively. The Activity in [3] was 41.8 µM; in series [4] it was 46.8 µM; in series [7], “Non-toxic”; in series [8], “Toxic”; in series [9], “Non-toxic”. The outcome in series [10] and in [11] was Active.
`NC(=O)c1ccccc1`: the result in series [5] was inactive.
For `O=C(NSC(=O)c1ccccc1)c1cccc(Cl)c1`, the Time in [1] is 60 min; in series [2], 70 min. Also, the Activity was determined as 25.2 µM in [3] and 29.9 µM in series [4].
Take `O=C(NSC(=O)c1cccc(Cl)c1)c1ccccc1`: the Time came to 50 min in series [1] and 60 min in series [2]. Also, the Activity in [3] came out at 49.4 µM; in [4], 31.3 µM.
The corresponding values for `CCC(=O)NSC(=O)c1ccccc1` are 55 min, 60 min, 44.1 µM and 54.1 µM.
The corresponding values for `Cc1ccccc1C(=O)SNC(=O)c1ccccc1` are 60 min, 70 min, 29.4 µM and 19.8 µM.
With `COC(=O)c1ccc(C(=O)SNC(=O)c2ccccc2)cc1`, the Time in series [1] turned out to be 50 min; in [2] it was 55 min. Besides, the Activity in series [3] is 38.8 µM; in [4] it was 36 µM.
Turning to `Cc1ccc(C(=O)SNC(=O)c2ccccc2)cc1`, the Time in [1] and in [2] was 60 min each time. In addition, the Activity amounted to 45.4 µM in series [3] and 39.8 µM in [4].
Take `O=C(NSC(=O)c1ccc(C(F)(F)F)cc1)c1ccccc1`: the Time is 45 min in series [1] and 60 min in series [2]. Moreover, the Activity was 48.3 µM in series [3] and 28.1 µM in [4].
`O=C(NSC(=O)c1ccccc1)c1ccc(F)cc1`: the figures for the Time in series [1] and in series [2] were 55 min and 65 min, respectively. Further, the Activity in [3] was found to be 38.5 µM; in series [4] it was 43.3 µM.
Take `COc1cccc(C(=O)SNC(=O)c2ccccc2)c1`: the Time in series [1] was 55 min; in series [2], 80 min. The Activity was 47 µM in [3] and 39.5 µM in series [4].
Turning to `Cc1ccccc1C(=O)NSC(=O)c1ccccc1`, the figures for the Time in series [1] and in [2] were 55 min and 65 min, respectively. The Activity was found to be 51.4 µM in series [3] and 57.6 µM in series [4].
In the case of `CC(=O)SNC(=O)c1ccccc1`, the Time in series [1] is given as 60 min; in series [2], 70 min. In addition, the Activity in series [3] stood at 48.4 µM; in series [4], 63.1 µM.
For `CC(=O)Oc1ccccc1C(=O)NSC(=O)c1ccccc1`, in that order: 60 min, 60 min, 35.1 µM and 44.5 µM.
The corresponding values for `CC(C)(C)C(=O)SNC(=O)c1ccccc1` are 80 min, 90 min, 37.5 µM and 48.1 µM.
